Measured values pooled from the literature.
Lines come from different studies, so protocols differ.
Target: Serine/threonine-protein kinase MARK1 (MARK1, Homo sapiens, UniProt Q9P0L2)

Structure (SMILES) | observed | action | technique | concentration | quantity | value
CCCS(=O)(=O)Nc1ccc(F)c(C(=O)c2c[nH]c3ncc(-c4ccc(Cl)cc4)cc23)c1F | enzyme activity | inhibitor |  | 1 µM | inhibition | < 10%
c1cc(CN2CCOCC2)cc(Nc2nccc(NCCc3cnc[nH]3)n2)c1 | enzyme activity | inhibitor | radiometric | 1 µM | remaining activity | 75%
C=CC(=O)Nc1cc(Nc2nccc(Nc3cc(Cl)c(F)cc3C(C)(C)O)n2)c(OC)cc1N1CC[C@@H](N(C)C)C1 | enzyme activity | inhibitor |  | 1 µM | inhibition | 4%
C[C@@H](c1cccc(C#N)c1)n1cc(Cl)cc(C(N)=O)c1=N | cell-free assay |  | competition with immobilised ligand | 1 µM | remaining binding | 100%
FC(F)(F)Oc1cccc(-c2cnc3ccc(-c4ccncc4)nn23)c1 | enzyme activity | inhibitor | radiometric | 5 µM | activity vs control | 95%
Cc1nn(CC(F)(F)F)cc1Nc1ncc(C2CC2)c(NCCc2c[nH]cn2)n1 | enzyme activity | inhibitor | radiometric | 1 µM | remaining activity | 71%
Cc1ccc(NC(=O)c2ccc(C)c(C(F)(F)F)c2)cc1C#Cc1nn(C2CCC(O)CC2)c2ncnc(N)c12 (centres unmarked) | cell-free assay |  |  | 10 µM | remaining signal | 94%
C[C@@]1(Cc2ccc(C#N)cc2)C(=O)N(c2cc(Cl)cc(Cl)c2)c2ncc(C(=O)NC3(c4nc(C5CCC5)no4)CC3)n21 | cell-free assay |  | competition with immobilised ligand | 1 µM | remaining binding | 100%
CNC(=O)c1cc(Oc2ccc(NC(=O)Nc3ccc(Cl)c(C(F)(F)F)c3)cc2)ccn1 | enzyme activity | inhibitor |  | 10 µM | inhibition | 8%
CCCCN(CCCC)C(=O)CN1C[C@H](c2cc(OC)c3c(c2)OCO3)[C@@H](C(=O)O)[C@@H]1CC(C)(C)CCC | cell-free assay |  | competition with immobilised ligand | 1 µM | remaining binding | 96.5%
C#Cc1cccc(Nc2ncnc3cc(OCCOC)c(OCCOC)cc23)c1 | cell-free assay |  |  | 0.5 µM | remaining signal | 130%
Cc1nn(CC(F)(F)F)cc1Nc1ncc(Br)c(NCCCNC(=O)C2CCC2)n1 | enzyme activity | inhibitor | radiometric | 1 µM | remaining activity | 8%
O=C1Nc2ccc(Cl)cc2C1=Cc1cc(Cl)c(O)c(Cl)c1 | cell-free assay |  |  | 0.5 µM | remaining signal | 89.5%
O=C(Nc1cccc(Nc2ncc(Br)c(NCCc3cnc[nH]3)n2)c1)N1CCCC1 | enzyme activity | inhibitor | radiometric | 1 µM | remaining activity | -4%
Cc1sc(C(=O)NC2COC2)cc1-n1cc(NC(=O)Nc2c(F)cccc2Cl)cn1 | enzyme activity | inhibitor |  | 10 µM | remaining activity | 95.3%
Cc1ccc(Nc2nccc(N(C)c3ccc4c(C)n(C)nc4c3)n2)cc1S(N)(=O)=O | enzyme activity | inhibitor |  | 0.3 µM | inhibition | 19%

Structure (SMILES) | observed | action | technique | concentration | quantity | value
NS(=O)(=O)c1ccc(CNc2nc(Nc3cccc(NC(=O)N4CCCC4)c3)ncc2C2CC2)cc1 | enzyme activity | inhibitor | radiometric | 1 µM | remaining activity | 94%
CS(=O)(=O)NCC[C@H](NC(=O)c1cncc2c1cnn2-c1ccc(F)cc1)c1ccnc(S(C)(=O)=O)c1 | cell-free assay |  | competition with immobilised ligand | 1 µM | remaining binding | 92%
COc1cc2ncnc(Nc3ccc(Oc4ccccc4)c(C)c3C)c2cc1OC | enzyme activity | inhibitor |  | 1 µM | inhibition | 2%
O=C(NCc1ncc(C(F)(F)F)cc1Cl)c1ccc2c(c1)C1(CCS(=O)(=O)CC1)[C@H](C1CC1)N2S(=O)(=O)c1ccc(F)cc1 | cell-free assay |  | competition with immobilised ligand | 1 µM | remaining binding | 100%
O=C(NCCCNc1nc(Nc2cccc(NC(=O)N3CCCC3)c2)ncc1C1CC1)C1CCC1 | enzyme activity | inhibitor | radiometric | 1 µM | remaining activity | -4%
CN(C)c1nccc(-c2cnn3ncccc23)n1 | binding |  |  | 1 µM | remaining binding | 96%
N#CCCc1ccc2c(c1)-c1[nH]c3ccc([N+](=O)[O-])cc3c1CC(=O)N2 | cell-free assay |  |  | 0.5 µM | remaining signal | 67.4%
CC1=C(C#N)C(c2ccc3c(c2)c(NC(=O)c2ccccc2C)nn3C)C(C#N)=C(C)N1 | cell-free assay |  | competition with immobilised ligand | 1 µM | remaining binding | 100%
CCN(CC)CCNC(=O)c1c(C)[nH]c(/C=C2\C(=O)Nc3ccc(F)cc32)c1C | enzyme activity | inhibitor |  | 10 µM | inhibition | 92%
COc1cc(-c2cn(C3CCc4ccccc4N(CC(F)(F)F)C3=O)nn2)ccc1-n1ccc(C)n1 (centres unmarked) | cell-free assay |  | competition with immobilised ligand | 1 µM | remaining binding | 99%
O=C(NCCCNc1nc(Nc2cccc(NC(=O)N3CCCC3)c2)ncc1I)c1cccs1 | enzyme activity | inhibitor | radiometric | 1 µM | remaining activity | -5%
CS(=O)(=O)CCNCc1ccc(-c2ccc3ncnc(Nc4ccc(OCc5cccc(F)c5)c(Cl)c4)c3c2)o1 | cell-free assay |  |  | 0.5 µM | remaining signal | 149%
CN1CCc2cc(Nc3ncc(C4CC4)c(NCCCNC(=O)C4CCC4)n3)ccc2C1 | enzyme activity | inhibitor | radiometric | 1 µM | remaining activity | -1%
O=S(=O)(NC1CCC(c2cc(F)ccc2F)(S(=O)(=O)c2ccc(Cl)cc2)CC1)C(F)(F)F (centres unmarked) | cell-free assay |  | competition with immobilised ligand | 1 µM | remaining binding | 100%
Nc1ncnc2occ(-c3ccc(NC(=O)Nc4cc(C(F)(F)F)ccc4F)cc3)c12 | cell-free assay | inhibitor |  | 20 µM | remaining signal | 34%
CNc1cccc2cc(C(=O)Nc3ccc(C(=O)O)cc3)c(=O)[nH]c12 | enzyme activity | inhibitor |  | 10 µM | inhibition | -26%
